# PMI activator: increases human mannose-6-phosphate isomerase activity. P34949. purified human PMI, coupled resazurin fluorescence, 20 min; stronger effect = higher value; 1 = vehicle control, 0 substrate-free wells. activation factor at 20 µM. actives 0.005% (n = 190,000). AID 1214;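 active = activation factor of 2 or more at 20 µM, relative to plate controls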
# Target sequence (P34949 whole entry, looked up): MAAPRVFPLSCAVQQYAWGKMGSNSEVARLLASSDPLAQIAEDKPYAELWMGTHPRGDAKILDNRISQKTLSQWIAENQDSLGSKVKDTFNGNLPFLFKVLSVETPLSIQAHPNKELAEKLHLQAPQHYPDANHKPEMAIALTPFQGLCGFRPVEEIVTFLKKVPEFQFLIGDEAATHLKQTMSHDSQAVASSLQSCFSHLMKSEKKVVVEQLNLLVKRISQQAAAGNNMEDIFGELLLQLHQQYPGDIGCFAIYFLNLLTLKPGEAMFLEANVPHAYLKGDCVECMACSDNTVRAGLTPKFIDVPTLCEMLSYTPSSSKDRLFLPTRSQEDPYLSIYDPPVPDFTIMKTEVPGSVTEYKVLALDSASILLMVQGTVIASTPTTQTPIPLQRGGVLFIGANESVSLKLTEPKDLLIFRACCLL
# Diaphorase inh: diaphorase inhibition or chemical oxidation counter-screen | diaphorase resazurin-to-resorufin fluorescence, NADH, 16 min; bacterial (C. kluyveri) enzyme, not human | inhibition, % at 20 µM | actives 0.69% (n = 190,000);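 active = primary screen inhibition at 20 µM above a set limit, cut at about 50% in these data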;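 note: plate controls were DMSO with full reaction for no effect and wells lacking NADH for full effect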
#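 material = Clostridium kluyveri diaphorase enzyme | amount = 0.14 U/mL diaphorase, enzyme working solution | schedule = incubation 16 min, room temperature | detection = fluorescence of resorufin formed from resazurin, Ex 544/Em 590 nm | benchmarks = positive control minus NADH, DMSO neutral control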
# PMI act satM6P: increases human PMI activity with near-saturating mannose 6-phosphate | P34949 | coupled PMI enzyme assay, resazurin fluorescence, 20 min; stronger effect = higher value; 1 = untreated enzyme, 0 = substrate-free blank | activation factor at 20 µM | actives 0.34% (n = 190,000) | AID 1216;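 active = activation factor of 2 or more at 20 µM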
#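 assay system = human phosphomannose isomerase with PGI, G6PDH, diaphorase coupling enzymes | quantity = 15 ng/mL PMI | incubation = enzyme reaction with compound 20 min at room temperature | medium = HEPES pH 7.4 buffer with MgCl2 and Tween-20 | compound dosing = one concentration, 20 µM, in 1% DMSO | measured by = Diaphorase-driven resazurin-to-resorufin fluorescence, excitation 544, emission 590 nm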
# G6PDH counter: L. mesenteroides G6PDH inhibition counter-screen | inhibition, % at 5 µM | actives 0.12% (n = 200,000) | Purified L. mesenteroides G6PDH, diaphorase/resazurin coupled fluorescence, 45 min; in the data active = inhibition above about 50%
# Diaph act CS: activates diaphorase or chemically reduces, flagging diaphorase assay artifacts | AID 1229 | actives 0.005% (n = 190,000) | Diaphorase/resazurin coupled assay, resorufin fluorescence, 16 min; stronger effect = higher value; 1 = vehicle wells, 0 = NADH-free wells | activation factor at 20 µM;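 active = diaphorase activity raised at least twofold by the compound at 20 µM; inactive = activation factor below 2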
#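 Material: Purified diaphorase enzyme from Clostridium kluyveri | Buffer or medium: 50 mM HEPES pH 7.4 with 4.542 mM MgCl2, 0.005% Tween 20 | Times: 16 min enzyme reaction, ambient temperature | Signal: Red resorufin fluorescence at 544/590 nm excitation/emission | Measure: Increased resorufin signal from activators or reducing compounds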
# Tb hexokinase: blocks Trypanosoma brucei hexokinase 1 activity; actives 0.11% (n = 220,000); inhibition, % at 10 µM; recombinant TbHK1, G6PDH-coupled NADH A340; AID 1430;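 active = inhibition of 50% or more in the single-dose primary screen; inactive = inhibition below 50%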
# Numbers without * were called inactive; / = no result shown. Hits are enriched below; roughly 1.1% of the tested compounds scored in any of these assays.
SMILES,PMI activator,Diaphorase inh,PMI act satM6P,G6PDH counter,Diaph act CS,Tb hexokinase
O=c1cc2[nH]c3ccccc3c(=O)n2nc1-c1ccccc1,0.4,66*,0.6,7,0.3,-24
COc1ccc(S(=O)(=O)Nc2cc(Sc3ncn[nH]3)c(O)c3ccccc23)cc1,0,20,0.3,54*,0.8,15
Cc1ccc(NC(=O)/C(=C\c2ccc([N+](=O)[O-])cc2)NC(=O)c2ccccc2)cc1,1.1,-5,1.1,9,1.1,-22
O=C(Oc1ccc(/C=N/O)cc1)c1ccccc1,0.9,15,0.9,-1,0.9,-4
COC(=O)c1ccc(NC(=O)CSc2n[nH]c(-c3ccncc3)n2)cc1,0.9,32,0.9,-18,0.7,-2
COC(=O)c1cc(-c2ccc(S(=O)(=O)N3CCCCC3)cc2)c(C(F)(F)F)s1,/,/,/,/,/,-4
CC1(C)Cc2nc3sc(C(=O)O)c(N)c3cc2CS1,1.7,31,2.4*,2,0.7,0
COCCCNC(=S)NCCNc1nc2c(C)c(C)ccc2cc1C#N,1.7,3,2.8*,14,1,-13
COc1cccc(C(=O)/C(C#N)=N/Nc2cccc(-c3ccnc(C)n3)c2)c1,/,/,/,/,/,-22
CC(CN1CCOCC1)OC(=O)c1ccc(Br)cc1 (configuration not stated),0.7,34,0.5,57*,0.7,-3
S=c1nc2ccccc2c2nc(-c3ccccc3)[nH]n12,1.1,77*,1.1,6,0.2,-1
O=C1C=C(O)c2cccc(O)c2C1=O,/,/,/,/,/,-10
COc1cc2c(cc1O)CC[n+]1cc3c(OC)c(OC)ccc3cc1-2,1,-8,0.6,16,1.1,-58
Cc1c(/C=N/NC(=O)c2cccs2)c2ccccc2n1Cc1ccccc1Cl,/,/,/,/,/,-13
CN(c1cccc(NS(=O)(=O)c2ccccc2)c1)S(C)(=O)=O,0.9,17,0.9,13,0.8,0
Oc1ccc(/C(Cc2ccccn2)=N\Nc2ccccc2)c(O)c1,1.6,25,2.5*,-1,0.7,-18
C/C(=N\Nc1ccc(Cl)cc1)c1c(O)cc(C)oc1=O,1.7,12,2.6*,2,0.9,-5
CC(c1ccccc1)C1CC(=O)N(Cc2ccccc2)C1=O (configuration not stated),0.9,14,1,4,0.9,-11
COCCN=C1Sc2nc3ccc(C)cc3cc2CN1Cc1ccco1,1.6,4,2.1*,2,1,-19
Cc1ccc(OCC(=O)N/N=C/c2cn(C)c3ccccc23)cc1,/,/,/,/,/,-31
COC(=O)C1=NN(N=O)C2(CC(=O)N(c3cc(C)cc(C)c3)C2=O)C1 (configuration not stated),1.5,15,2*,16,0.9,-4
Cn1c(=O)c(C(=S)NC(=O)C2CC2)c(N)n(Cc2ccccc2)c1=O,0.9,66*,0.9,-35,0.3,-4
COc1ccc(NC(=O)CN(c2ccccc2)S(=O)(=O)N(C)C)cc1OC,1,1,1,11,1,4
OCCC1CN(Cc2cnc(-c3ccc(Cl)cc3)nc2)CCN1C1CCCC1 (configuration not stated),/,/,/,/,/,-5
COc1ccc(-c2cc3nc(-c4ccccc4)cc(N4CCC(O)CC4)n3n2)cc1,0.8,50*,0.8,17,0.5,-12
SMILES,PMI activator,Diaphorase inh,PMI act satM6P,G6PDH counter,Diaph act CS,Tb hexokinase
CC(=O)c1c(N)[nH]c(-c2ccccc2)nc1=S,1,50*,1,-4,0.5,-13
Cc1ccc2cc(C(c3nnnn3C(C)(C)C)N3CCCCCC3)c(=O)[nH]c2c1 (configuration not stated),1.1,52*,1.5,15,0.5,-12
O=C(OC1CCCCC1)c1ccc2c(c1)C1C=CCC1C(C(=O)O)N2 (configuration not stated),1.3,47,1.8,-7,0.5,16
Cc1ccc(-n2c(=S)[nH]c3c(oc4ccccc43)c2=O)cc1,1,66*,1.1,14,0.3,-11
Cc1ccc(S(=O)(=O)CC(=O)c2ccc3c(c2)OCCO3)cc1,/,/,/,/,/,-18
Nn1cnnc1N/N=C\c1ccc(-c2ccccc2[N+](=O)[O-])o1,0.2,88*,0.3,19,0.1,4
CCn1c(C)c(C(C)=O)c(N2CCN(c3ccc(F)cc3)CC2)nc1=S,1.1,27,1.1,11,0.7,27
O=C(O)c1ccc(N/N=C/c2cccc(F)c2)cc1,1.9,-3,2.9*,0,1,-21
COc1cc(OC)cc(C(=O)NC(=S)NNC(=O)c2cnccn2)c1,0.7,68*,1.1,-16,0.3,-2
C(=Nc1cccc2c(N=Cc3ccco3)cccc12)c1ccco1,0.2,81*,0.2,11,0.2,-9
CCN(CC)CCOC(=O)c1ccc(NC(=O)c2cn(-c3ccccc3)nc2-c2cccs2)cc1,1,-45,0.9,-3,1.4,-8
O=C(N/N=C/c1ccccn1)c1cccc(S(=O)(=O)N2CCCC2)c1,/,/,/,/,/,2
COc1ccc(Nc2ccc3c(c2)=NC2(CCCCC2)[N+]=3[O-])cc1,0.2,73*,0.3,56*,0.3,-20
Cc1nc2nc(-c3ccc(Cl)cc3)cn2nc1C,1,18,1.1,1,0.8,-8
Cc1ccc(C2C(C#N)=C(N)Oc3c2sc2ccccc32)o1 (configuration not stated),0.8,55*,0.4,32,0.4,-2
C/C(=N\NC(N)=O)c1ccc(Cl)s1,/,/,/,/,/,-13
CCOC(=O)c1c(C)c(/C=N/Nc2ccccc2)n(C)c1C,1.7,13,2.5*,-5,0.9,1
COc1cc(C(=O)NNC(=S)NC(=O)/C=C/c2ccccc2)cc(OC)c1OC,/,/,/,/,/,-18
O=[N+]([O-])c1cc([N+](=O)[O-])c2cccnc2c1Oc1ccccc1O,0.5,60*,0.6,-10,0.4,-12
COc1cccc(/C=N/NC(=O)C[n+]2ccccc2)c1O,1,24,1.2,-13,0.8,-22
Cc1cc(C(=O)N2CCc3c([nH]c4ccccc34)C2c2c(F)cccc2Cl)no1 (configuration not stated),0.8,57*,0.8,1,0.4,1
O=C1NC(=S)S/C1=C\c1ccc(SCc2ccccc2)o1,0.2,35,0.3,-13,0.6,8
CN(CC1CCCO1)S(=O)(=O)c1ccc(C(=O)Nc2nccs2)cc1 (configuration not stated),/,/,/,/,/,-22

# High-throughput results deposited in PubChem BioAssay by several laboratories.
